Source: PubChem (Johns Hopkins Ion Channel Center)
An excerpt weighted towards active compounds, which were near 2.3% of everything screened.
TRPC6 inhibitor = blocks the mouse TRPC6 cation channel. B-score at 10 µM. 310,000 tested, 1.1% active. HEK293-TRPC6, membrane potential dye, ACh-evoked depolarization; hits give low values;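 active = B-score under library mean minus 3 SD, initial fluorescence not abnormally high, positive integrated signal ratio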;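 note: B-score derived from integrated fluorescence ratio over the kinetic read; more negative B-score means stronger inhibition of depolarization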
TRPC4 PAM = allosteric potentiators of mouse TRPC4 channel | Q9QUQ5 | HEK293 TRPC4beta/mu-opioid, DAMGO EC20, Fluo-4 Ca2+ flux; hits give high values | B-score at 10 µM | 310,000 tested, 0.42% active | AID 2227;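 active = B-score of calcium response area above 5 SD of library B-scores, with initial fluorescence ratio within 5 SD of library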;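 note: B-score of integrated fluorescence ratio over time as area under calcium response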
TRPC4 inh = inhibitors of mouse TRPC4 channel | HEK293 TRPC4beta/mu-opioid, DAMGO-evoked Fluo4 calcium flux; hits give low values | 300,000 tested, 0.39% active | B-score at 10 µM | AID 2247 | Q9QUQ5;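 active = B-score over 3 SD under the library average, no early fluorescence shift, positive overall ratio signal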
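Test system – stable TRPC4beta/mu-opioid receptor HEK293 cells · Probe or stimulus – DAMGO, a submaximal dose followed by a maximal one · Dosing – one concentration per compound · Signal – Fluo4 calcium fluorescence by kinetic imaging, 5 s 1 Hz baseline · Evaluation – per-well B score of integrated baseline-normalized Fluo4 ratio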
TRPC6 act = activates the mouse TRPC6 cation channel. Q61143. HEK293-TRPC6 membrane potential dye fluorescence; hits give high values. B-score at 10 µM. 310,000 tested, 0.13% active. AID 2550;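 active = B-score of the integrated fluorescence ratio above library mean plus 3 SD, and starting fluorescence ratio within library mean plus 5 SD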;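 note: higher score means more depolarization so channel activation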
TRPC4 act = opens the mouse TRPC4 cation channel; HEK293 TRPC4beta/mu-opioid, Fluo4 calcium fluorescence; hits give high values; Q9QUQ5; 310,000 tested, 0.49% active; B-score at 10 µM;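 active = B-score above 5 SD of library B-scores, and initial fluorescence ratio not above library mean plus 5 SD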;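 note: positive B-score marks a calcium rise read as TRPC4 activation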
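System: HEK293 cells stably co-expressing mouse TRPC4beta and mu-opioid receptor; Schedule: Fluo4 dye loading 45 min at room temperature, 110 s recording; Detection: Fluo4 fluorescence, kinetic; Evaluation: B-scored integrated calcium fluorescence ratio; Controls: buffer (low) and maximal DAMGO (high).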
TRPC4 sel inh 2 = second check of whether TRPC6 inhibitors also affect mouse TRPC4. 920 tested, 42% active. HEK293 TRPC4/MOR, membrane potential dye fluorescence; channel activated by saturating DAMGO dose. AID 2776. shares compounds with TRPC6 inhibitor. inhibition, % at 10 µM;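 active = compounds whose fluorescence signal differed from control wells by over 3 SD, either direction, in both duplicate plates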
TRPC4 spec = mouse TRPC4 off-target activity of TRPC6 inhibitors; 920 tested, 61% active; AID 2777; activity change, negative = inhibition, % at 10 µM; HEK293 TRPC4/mu-opioid, membrane potential fluorescence; shares compounds with TRPC6 inhibitor;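 active = rise or fall in signal beyond 3 SD of buffer-only wells in both replicate plates, either sign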;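 note: integrated kinetic ratio of fluorescence range over baseline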
HEK293 MPD ctr 2-1 = parental HEK293 nonspecific activity of TRPC6 inhibitors, second screen. shares compounds with TRPC6 inhibitor. parental HEK293 membrane potential dye fluorescence; maximal acetylcholine challenge after compound addition. signal change vs control, % at 10 µM. 920 tested, 31% active;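 active = membrane potential signal moving either way by over 3 SD of the maximum-effect control, in both duplicate plates, meaning non-specific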
HEK293 MPD ctr-1 = counter-screen for TRPC6 inhibitors: effect in parental HEK293 cells | shares compounds with TRPC6 inhibitor | parental HEK293 membrane potential dye fluorescence | membrane potential signal change, % at 10 µM | 920 tested, 60% active;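 active = membrane potential signal shifting up or down by more than 3 SD of buffer-only wells, on both duplicate plates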
HEK293 MPD ctr-2 = parental HEK293 nonspecific activity of TRPC6 modulators. 2,400 tested, 51% active. membrane potential signal change, % at 10 µM. AID 488924. shares compounds with TRPC6 inhibitor. membrane potential dye fluorescence;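 active = membrane potential signal moves up or down beyond 5 SD from buffer-only wells, on both duplicate plates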
HEK293 MPD ctr 2-2 = second check of TRPC6 modulator effects in parental HEK293 cells; shares compounds with TRPC6 inhibitor; membrane potential dye fluorescence; after compound, maximal acetylcholine stimulation; inhibition, % at 10 µM; 2,400 tested, 14% active; AID 488926;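 active = membrane potential signal drops by more than 5 SD from the mean control signal, in both duplicate plates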;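 note: plate controls were acetylcholine ECmax control wells for no effect and buffer only wells for full effect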
TRPC4 ctr mod = tests whether TRPC6 modulators also affect mouse TRPC4; percent change from control (negative = decrease, positive = increase), % at 10 µM; HEK293 TRPC4/mu-opioid, membrane potential fluorescence; shares compounds with TRPC6 inhibitor; 2,400 tested, 69% active;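 active = membrane potential signal moved up or down beyond 5 SD of buffer control wells, in both duplicate plates, actives on both sides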;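 note: plate controls were assay buffer wells for no effect and DAMGO maximal-effect wells for full effect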
TRPC4 ctr inh 2 = mouse TRPC4 off-target activity of TRPC6 modulators, second screen. shares compounds with TRPC6 inhibitor. HEK293 TRPC4/mu-opioid, membrane potential dye fluorescence; stimulated with maximal-effect DAMGO. 2,400 tested, 55% active. inhibition, % at 10 µM;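 active = drop in membrane potential signal beyond 5 SD of the control wells in both duplicate plates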;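 note: TRPC4 counter screen for TRPC6 hits run under conditions tuned for TRPC6 not TRPC4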
TRPC6 block conf = confirmation of mouse TRPC6 inhibitors; shares compounds with TRPC6 inhibitor; HEK293-TRPC6, membrane potential dye, ACh-evoked depolarization; inhibition, % at 10 µM; 3,300 tested, 43% active; AID 488960;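 active = fluorescence ratio falls more than 5 SD below the full-stimulation control mean, in both duplicate runs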;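 note: integrated fluorescence ratio of peak minus minimum over baseline after agonist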
TRPC6 act conf = confirmation of mouse TRPC6 activators; shares compounds with TRPC6 inhibitor; HEK293-TRPC6 membrane potential dye fluorescence, FDSS; activation, % at 10 µM; 2,800 tested, 11% active;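 active = ratio signal rise beyond 5 SD above unstimulated control wells' mean, seen in both duplicate runs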;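 note: plate controls were buffer EC0 wells for no effect and acetylcholine ECmax response for full effect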
* marks the source's active call; other numbers are inactive results; i = inactive; · = no result given; + = active, no number.

SMILES	TRPC6 inhibitor	TRPC4 PAM	TRPC4 inh	TRPC6 act	TRPC4 act	TRPC6 block conf	TRPC6 act conf	others
COCCCn1c(=N)c(C(=O)NCC2CCCO2)cc2c(=O)n3ccccc3nc21 (centres undefined)	i	i	i	i	i	·	·
CCN(CC)CCNC(=O)c1ccc2c(=O)n(C3CCCC3)c(=S)[nH]c2c1	-6.8*	i	i	i	i	i	i	TRPC4 sel inh 2=i;TRPC4 spec=i;HEK293 MPD ctr 2-1=i;HEK293 MPD ctr-1=i
CCOc1ccccc1OCCCC(=O)N(CC)CC(=O)Nc1ccc(NC(C)=O)cc1	i	i	i	i	i	·	·
CCOC(=O)c1c(C)n(C)c2ccc(OCC(O)CN3CCN(C)CC3)cc12 (centres undefined)	i	i	i	i	i	·	·
Cc1c(NC(=O)Nc2cccc(Cl)c2Cl)c(=O)n(-c2ccccc2)n1C	i	i	i	i	i	·	·
CCCn1nc([N+](=O)[O-])c(C(C#N)c2nc3ccccc3s2)c(Cl)c1=O (centres undefined)	-13*	i	i	i	i	66%*	i	HEK293 MPD ctr-2=-210%*;HEK293 MPD ctr 2-2=i;TRPC4 ctr mod=-36%*;TRPC4 ctr inh 2=83%*
CC1CCN(CCCNC(=O)c2coc3nc4ccccc4nc23)CC1	-5.1*	i	i	i	i	i	i	HEK293 MPD ctr-2=i;HEK293 MPD ctr 2-2=i;TRPC4 ctr mod=-16%*;TRPC4 ctr inh 2=46%*
Cc1occc1C(=O)/C(C#N)=C/c1ccc(O)c(Br)c1	i	i	i	73*	46*	·	508%*	HEK293 MPD ctr-2=+;HEK293 MPD ctr 2-2=107%*;TRPC4 ctr mod=236%*;TRPC4 ctr inh 2=i
O=[N+]([O-])c1cccc(-c2cc3cccc[n+]3cc2-c2cccc([N+](=O)[O-])c2)c1	-10*	i	i	i	i	56%*	i	HEK293 MPD ctr-2=-395%*;HEK293 MPD ctr 2-2=i;TRPC4 ctr mod=-74%*;TRPC4 ctr inh 2=70%*
O=C(NC1CCCCC1)C(c1ccccc1)N(Cc1ccco1)C(=O)c1csnn1 (centres undefined)	i	i	i	i	i	·	·
CCN(CC)c1ccc(-c2nc3cnccc3n2C)cc1	-5.9*	i	i	i	i	i	i	HEK293 MPD ctr-2=-170%*;HEK293 MPD ctr 2-2=i;TRPC4 ctr mod=-30%*;TRPC4 ctr inh 2=34%*
O=C(NCc1cccs1)C1CCCN(C(=O)Nc2ccccc2)C1 (centres undefined)	i	i	i	i	i	·	·
Oc1ccc(-c2[nH]ncc2-c2cccc3cccnc23)c(O)c1	i	i	i	i	i	·	·
Cc1ccc(OCCC(=O)OC(C)C(=O)Nc2ccc(Cl)cn2)cc1 (centres undefined)	i	i	i	i	i	·	·
